Results pooled from the literature.
Each line is one published result; the experiments were not run side by side.
EAPA: Endothiapepsin (EAPA, Cryphonectria parasitica, UniProt P11838)
MMP3: Stromelysin-1 (MMP3, Homo sapiens, UniProt P08254)
TACR1: Substance-P receptor (TACR1, Homo sapiens, UniProt P25103)
Trypanothione synthetase: Trypanothione synthetase (Trypanosoma cruzi, UniProt Q9GT49)
BDKRB2: B2 bradykinin receptor (BDKRB2, Homo sapiens, UniProt P30411)
HTR2C: 5-hydroxytryptamine receptor 2C (HTR2C, Homo sapiens, UniProt P28335)
SIK1: Serine/threonine-protein kinase SIK1 (SIK1, Homo sapiens, UniProt P57059)
Tmem97: Sigma intracellular receptor 2 (Tmem97, Rattus norvegicus, UniProt Q5U3Y7)

Compound	target	effect on	mode	method	tested at	pH	inhibition
NNC(COCc1ccccc1)c1nnnn1CC(=O)NCc1cccs1 (centres unmarked)	EAPA	enzyme activity	inhibitor		200 µM		51.9%
O=C(O)c1ccc(C(=O)O)nc1	MMP3	enzyme activity	inhibitor		1 mM	pH 6	> 80%
O=C1N=C(N2CCCCN2)S/C1=C\c1ccc(F)cc1O	Melatonin receptor type 1A (MTNR1A, Homo sapiens, UniProt P48039)	ligand displacement		radioligand	10 µM		< 10%
O=C(Nc1ccc(S(=O)(=O)N2CCC(Cl)CC2)cc1)c1ccc([N+](=O)[O-])o1	TACR1	ligand displacement		radioligand	10 µM		3%
O=C(CN1C(=O)Cc2c([nH]c3ccc(Br)cc23)-c2ccc(Cl)cc21)Nc1ncco1	Trypanothione synthetase	enzyme activity	inhibitor	absorbance	30 µM		6.9%
O=C(c1ccc(Cl)cc1)N(Cc1ccccc1)C1CCCCC1	BDKRB2	cell-free assay			10 µM		-1.6%
NNC(CCc1ccccc1)c1nnnn1Cc1ccc2c(c1)OCO2 (centres unmarked)	EAPA	enzyme activity	inhibitor		200 µM		36.3%
O=C(O)c1ncccc1O	MMP3	enzyme activity	inhibitor		1 mM	pH 6	~50%
CCCC(NN)c1nnnn1Cc1ccccc1 (centres unmarked)	EAPA	enzyme activity	inhibitor		200 µM		3%
N#Cc1cc(Cn2c(N3CCCC3)nc3ccccc32)ccc1F	HTR2C	ligand displacement		radioligand	10 µM		14.4%
Oc1ccc(-c2nnc(CCCOc3ccc(Cl)cc3Cl)o2)c(F)c1	1-deoxy-D-xylulose-5-phosphate synthase (dxs, Deinococcus radiodurans, UniProt Q9RUB5)	enzyme activity	inhibitor		120 µM		49.2%
O=C(CN1C(=O)Cc2c([nH]c3ccc(Br)cc23)-c2ccc(Cl)cc21)NCCN1CCCCC1	Trypanothione synthetase	enzyme activity	inhibitor	absorbance	30 µM		21.4%
Cc1ccc(Nc2nccc(N(C)c3ccc4c(C)n(C)nc4c3)n2)cc1S(N)(=O)=O	SIK1	enzyme activity	inhibitor		10 µM		69%
CCNC(=O)CN1C(=O)Cc2c([nH]c3ccc(Br)cc23)-c2ccc(Cl)cc21	Trypanothione synthetase	enzyme activity	inhibitor	absorbance	30 µM		41.4%
Ic1cccc2cnccc12	Poly [ADP-ribose] polymerase tankyrase-2 (TNKS2, Homo sapiens, UniProt Q9H2K2)	enzyme activity	inhibitor		10 µM		12%
Oc1cccc(Nc2nc(-c3ccc(F)cc3F)cs2)c1	BDKRB2	cell-free assay			10 µM		-68.7%
NNC(c1nnnn1CC(c1ccccc1)c1ccccc1)C1CCCCC1 (centres unmarked)	EAPA	enzyme activity	inhibitor		200 µM		71.3%
CNC(=O)c1cc(Oc2ccc(NC(=O)Nc3ccc(Cl)c(C(F)(F)F)c3)cc2)ccn1	SIK1	enzyme activity	inhibitor		0.3 µM		4%

Compound	target	effect on	mode	method	tested at	pH	inhibition
CN(Cc1ccc(NC(=O)C2=Cc3cc(-c4ccc(OCCCCCCCF)cc4)ccc3CCC2)cc1)C1CCOCC1	Tmem97	ligand displacement		radioligand	10 µM		17%
CN(C)C1CCN(CC#Cc2nn(C3CCCC3)c3nc(NCc4ccccc4)ncc23)C1 (centres unmarked)	Rho-associated protein kinase 1 (ROCK1, Homo sapiens, UniProt Q13464)	enzyme activity	inhibitor	FRET	10 µM		-4%
CCCCCC(NN)c1nnnn1Cc1ccc2c(c1)OCCO2 (centres unmarked)	EAPA	enzyme activity	inhibitor		200 µM		48.2%
CC(C)(C)NC(=O)CN1C(=O)Cc2c([nH]c3ccc(Br)cc23)-c2ccc(Cl)cc21	Trypanothione synthetase	enzyme activity	inhibitor	absorbance	30 µM		5.8%
O=C(c1ccc(OCCN2CCCCC2)cc1)c1c(-c2ccc(O)cc2)sc2cc(O)ccc12	Trypanothione synthetase	enzyme activity	inhibitor	absorbance	25 µM		24.5%
O=C(CN1C(=O)Cc2c([nH]c3ccc(Br)cc23)-c2ccc(Cl)cc21)N1CCN(c2ncccn2)CC1	Trypanothione synthetase	enzyme activity	inhibitor	absorbance	30 µM		40.6%
NNC(COCc1ccccc1)c1nnnn1CCc1ccc(O)cc1 (centres unmarked)	EAPA	enzyme activity	inhibitor		200 µM		91.5%
O=C(c1ccc(F)cc1)N(Cc1ccccc1)C1CCCCC1	B1 bradykinin receptor (BDKRB1, Homo sapiens, UniProt P46663)	cell-free assay			10 µM		-7%
CCOC(=O)CN1C(=O)Cc2c([nH]c3ccc(Br)cc23)-c2ccc(Cl)cc21	Trypanothione synthetase	enzyme activity	inhibitor	absorbance	30 µM		19.1%
CCCNc1nc2ccccc2n1Cc1ccc(Cl)cc1	HTR2C	ligand displacement		radioligand	10 µM		80%
COc1cc(NC(C)=O)c(Cl)cc1C(=O)Nc1nccs1	TACR1	cell-free assay			10 µM		-2.9%
CCN(Cc1ccccc1C(F)(F)F)C(=O)C1CCN(S(=O)(=O)c2ccc3[nH]ncc3c2)CC1	TACR1	ligand displacement		radioligand	10 µM		18%
C=CC1=C(C)C2=Cc3c(C=C)c(C)c4[n]3[Sn]([Cl])([Cl])[n]3c(c(C)c(CCC(=O)O)c3=CC3=NC(=C4)C(C)=C3CCC(=O)O)=CC1=N2	Trypanothione synthetase	enzyme activity	inhibitor	absorbance	25 µM		18.7%
O=C(CN1C(=O)Cc2c([nH]c3ccc(Br)cc23)-c2ccc(Cl)cc21)NCCN1CCNCC1	Trypanothione synthetase	enzyme activity	inhibitor	absorbance	30 µM		7.9%
CCN(CC)c1ccc(C2Nc3ccc(C(=O)c4ccccc4)cc3NC3=C2C(=O)CC(C)(C)C3)cc1 (centres unmarked)	HTR2C	ligand displacement		radioligand	10 µM		5%
COC(=O)CN1C(=O)Cc2c([nH]c3ccc(Br)cc23)-c2ccc(Cl)cc21	Trypanothione synthetase	enzyme activity	inhibitor	absorbance	30 µM		37.4%
COc1ccc(CCC(C)N2CCc3cc(OC)c(OC)cc3C2)cc1 (centres unmarked)	Tmem97	ligand displacement		radioligand	0.1 µM		98%
